pIC50: −log10 of the molar value.
Key:
[1] = system: LS174T; test: The compound was evaluated for Activation Factor; assay type: functional, Homo sapiens
[2] = system: LS174T; test: Tested for the cytotoxicity in LS174T cells after activation by enzyme nitroreductase/NADH; assay type: functional, cell-based; details: Homo sapiens
In short: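 Human adenocarcinoma LS174T cells were seeded at 2000 cells/well and exposed to a range of prodrug concentrations together with nitroreductase and NADH cofactor for 1 h. Cells were washed and grown for 3 days. IC50 is the prodrug dose giving 50% growth inhibition versus drug-free controls.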

[3] = system: LS174T; test: Tested for the cytotoxicity in LS174T cells before activation by enzyme nitroreductase/NADH; assay type: functional, cell-based; details: Homo sapiens
In short: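 LS174T adenocarcinoma cells were seeded at 2000 cells/well and treated with various prodrug concentrations for 1 h without enzyme. They were washed and incubated for 3 days. IC50 is the dose inhibiting growth by 50% relative to drug-free controls.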

[4] = system: LS174T; test: Parent […] tested for the cytotoxicity in LS174T cells; assay type: functional, cell-based; details: Homo sapiens
[5] = system: LS174T; test: Tested for the cytotoxicity in LS174T cells; 0.001-0.01; assay type: functional, cell-based; details: Homo sapiens

SMILES	Activation Factor [1]	pIC50 [2]	pIC50 [3]	pIC50 [4]	pIC50 [5]
COc1cc2c(cc1OCCCOc1cc3c(cc1OC)C(=O)N1CCC[C@H]1[C@H](O)N3C(=O)OCc1ccc([N+](=O)[O-])cc1)N(C(=O)OCc1ccc([N+](=O)[O-])cc1)[C@@H](O)[C@@H]1CCCN1C2=O	15.7	4.86	3.67	9.30	
C/C=C1/C[C@H]2[C@H](O)N(C(=O)OCc3ccc([N+](=O)[O-])cc3)c3cc(OCc4ccccc4)c(OC)cc3C(=O)N2C1	13.5	5.19	4.06	9.00	
COc1cc2c(cc1OCc1ccccc1)N(C(=O)OCc1ccc([N+](=O)[O-])cc1)[C@@H](O)[C@@H]1CCCN1C2=O	>100	5.30	< 3.30	8.10	
C/C=C1/C[C@H]2C=Nc3cc(OCc4ccccc4)c(OC)cc3C(=O)N2C1					8.00

Reference: ChEMBL document CHEMBL1133066, “Design and synthesis of novel pyrrolobenzodiazepine (PBD) prodrugs for ADEPT and GDEPT” (Bioorg Med Chem Lett, 2000)
